From ChEMBL document CHEMBL4130408, “Photoactivation provides a mechanistic explanation for pan-assay interference behaviour of 2-aminopyrroles in lipoxygenase inhibition” (Eur J Med Chem, 2017) come the findings set out here.

The target of the assay is T1, Polyunsaturated fatty acid lipoxygenase ALOX15 (Homo sapiens) (UniProt P16050).
T1 sequence (whole entry): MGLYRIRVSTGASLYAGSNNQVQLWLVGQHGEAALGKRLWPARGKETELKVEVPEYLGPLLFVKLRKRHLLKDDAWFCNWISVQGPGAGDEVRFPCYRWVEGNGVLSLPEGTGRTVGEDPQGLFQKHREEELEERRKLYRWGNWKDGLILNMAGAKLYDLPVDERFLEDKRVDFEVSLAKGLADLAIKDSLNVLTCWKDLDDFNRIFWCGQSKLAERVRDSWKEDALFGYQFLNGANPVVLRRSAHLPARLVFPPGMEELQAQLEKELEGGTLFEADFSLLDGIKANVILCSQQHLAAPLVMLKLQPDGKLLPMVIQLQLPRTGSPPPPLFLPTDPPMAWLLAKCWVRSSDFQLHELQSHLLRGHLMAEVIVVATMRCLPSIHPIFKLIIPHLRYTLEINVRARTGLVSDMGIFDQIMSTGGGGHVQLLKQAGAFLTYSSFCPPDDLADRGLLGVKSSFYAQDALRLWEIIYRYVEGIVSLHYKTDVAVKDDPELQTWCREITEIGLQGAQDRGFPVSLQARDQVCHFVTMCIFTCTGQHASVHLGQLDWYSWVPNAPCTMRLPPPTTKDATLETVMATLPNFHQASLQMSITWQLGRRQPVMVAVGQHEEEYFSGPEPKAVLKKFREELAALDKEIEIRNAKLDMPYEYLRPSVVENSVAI
Nature of the assay: Inhibition of recombinant human 15-LOX-1 expressed in Escherichia coli BL21(DE3) assessed as residual activity at 50 uM using linoleic acid as substrate preincubated for 10 mins followed by substrate addition. In outline: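 h-15-LOX-1 (1:100 enzyme stock, 1:400 final) preincubated 10 min at room temperature with inhibitor in 25 mM HEPES pH 7.4, then linoleic acid added to 25 µM final (inhibitor 50 µM final). 13(S)-HpODE formation read as A234 over time, rate taken from linear part within first 16 min; no-inhibitor = 100%, no-enzyme = 0%. Triplicate.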

As to `Nc1[nH]c(C(=O)c2ccccc2)c(-c2ccc(Cl)c(F)c2)c1C(=O)c1c[nH]c2ccccc12`, the Activity was 91.7%.

With `Nc1[nH]c(C(=O)c2ccccc2)c(-c2ccccc2C(F)(F)F)c1C(=O)NC1CCCCC1`, the Activity amounted to 101%.

For `COc1ccc(CCNC(=O)c2c(N)[nH]c(C(=O)c3ccccc3)c2-c2ccc(N(C)C)cc2)cc1`, the Activity is 66.4%.

`CC(NC(=O)c1c(N)[nH]c(C(=O)c2ccccc2)c1-c1ccccc1Br)c1cccc2ccccc12` (stereo not drawn): the Activity was 71.3%.

Turning to `Nc1[nH]c(C(=O)c2ccccc2)c(-c2ccccc2C(F)(F)F)c1C(=O)NCCc1cccs1`, the Activity was found to be 91.5%.

As to `Nc1[nH]c(C(=O)c2ccccc2)c(-c2ccc(Cl)cc2Cl)c1C(=O)c1ccc(Br)cc1`, the Activity was 88.3%.

For the compound `Nc1[nH]c(C(=O)c2ccc(Br)cc2)c(-c2ccccn2)c1C(=O)NCCc1c[nH]c2ccccc12`, the Activity came to 42%.

For the compound `COc1ccc(C(=O)c2[nH]c(N)c(C(N)=O)c2-c2ccc(O)c(OC)c2)cc1`, the Activity is 67.1%.

`CC(C)(C)C(=O)c1c(N)[nH]c(C(=O)c2ccccc2)c1-c1ccc(F)cc1`: the Activity came to 91.4%.

As for `COc1ccc(C(=O)c2[nH]c(N)c(C(=O)NCCc3c[nH]c4ccccc34)c2-c2c(F)cccc2Cl)cc1`, the Activity was 71.3%.

For `Nc1[nH]c(C(=O)c2ccccc2)c(-c2ccc(Cl)c(Cl)c2)c1C(=O)NCCc1c[nH]c2ccccc12`, the Activity stood at 36.8%.

With `Nc1[nH]c(C(=O)c2ccccc2)c(-c2ccc(Br)cc2)c1C(=O)NCCc1c[nH]c2ccccc12`, the Activity was determined as 73.5%.

For `COc1ccc(C(=O)c2[nH]c(N)c(C(=O)c3c[nH]c4ccccc34)c2-c2ccc(OC)cc2)cc1`, the Activity stood at 89.4%.

Take `COCCNC(=O)c1c(N)[nH]c(C(=O)c2ccc(Br)cc2)c1-c1cccc2ccc(OC)cc12`: the Activity turned out to be 75.6%.

As for `Nc1[nH]c(C(=O)c2ccccc2)c(-c2ccc(C(F)(F)F)cc2)c1C(=O)NCc1ccc(Cl)cc1Cl`, the Activity came out at 74.7%.

As to `Cc1cc(C)cc(-c2c(C(=O)c3ccccc3)[nH]c(N)c2C(=O)NCCc2c[nH]c3ccccc23)c1`, the Activity is -47.3%.

With `Nc1[nH]c(C(=O)c2ccccc2)c(-c2ccc(Cl)cc2)c1C(=O)NCc1ccccc1`, the Activity is 97.3%.

Turning to `Nc1[nH]c(C(=O)c2ccccc2)c(-c2ccc3ccccc3c2)c1C(=O)NCCc1ccc(Cl)cc1`, the Activity was 80.6%.

For the compound `Nc1[nH]c(C(=O)c2ccccc2)c(-c2ccccn2)c1C(=O)c1c[nH]c2ccc(Br)cc12`, the Activity turned out to be 55.3%.

For the compound `Nc1[nH]c(C(=O)c2ccccc2)c(-c2ccc(Cl)cc2Cl)c1C(=O)NCCC1=CCCCC1`, the Activity was 76.5%.

On to `Nc1[nH]c(C(=O)c2ccccc2)c(-c2ccc3ccccc3c2)c1C(=O)NCc1cccc2ccccc12`, for which the Activity came out at 98.6%.

In the case of `Nc1[nH]c(C(=O)c2ccccc2)c(-c2cccc(Br)c2)c1C(=O)c1ccccc1`, the Activity came out at 61.2%.

For `CCCCNC(=O)c1c(N)[nH]c(C(=O)c2ccccc2)c1-c1ccc(Cl)cc1`, the Activity was found to be 104%.

In the case of `NC(=O)c1c(N)[nH]c(C(=O)c2ccccc2)c1-c1ccc2ccccc2c1`, the Activity is 79.1%.

`Nc1[nH]c(C(=O)c2ccccc2)c(-c2ccncc2)c1C(=O)NC1CC1`: the Activity was 91%.

For the compound `Nc1[nH]c(C(=O)c2ccccc2)c(-c2ccc([N+](=O)[O-])cc2)c1C(=O)N1CCC(CO)CC1`, the Activity is 85%.

As to `COc1ccc(-c2c(C(=O)c3ccccc3)[nH]c(N)c2C(=O)c2c[nH]c3ccccc23)cc1OC`, the Activity was 82.5%.

As for `Nc1[nH]c(C(=O)c2ccccc2)c(-c2ccc(Br)cc2)c1C(=O)NC1CCCCC1`, the Activity is 87.5%.

Regarding `Cc1ccc(-c2c(C(=O)c3ccccc3)[nH]c(N)c2C(=O)NCCc2c[nH]c3ccccc23)cc1`, the Activity amounted to 33.3%.

Take `N#Cc1c(N)[nH]c(C(=O)c2ccccc2)c1-c1ccc(Br)cc1`: the Activity worked out at 63.4%.

Turning to `Nc1[nH]c(C(=O)c2ccccc2)c(-c2ccc(Cl)cc2F)c1C(=O)NCCc1c[nH]c2ccccc12`, the Activity was found to be 74.8%.

Consider `Nc1[nH]c2cc(C(F)(F)F)ccc2c1C(=O)NCc1ccc(F)cc1`, for which the Activity worked out at 102%.

Consider `Nc1[nH]c(C(=O)c2ccccc2)c(-c2cccnc2)c1C(=O)NC1CCCCC1`, for which the Activity stood at 77.5%.

For `Cc1ccc(-c2c(C(=O)c3ccccc3)[nH]c(N)c2C(=O)NCc2ccc(Cl)cc2)cc1`, the Activity worked out at 94.4%.

`Nc1[nH]c(C(=O)c2ccc(Br)cc2)c(-c2ccc(Br)cc2)c1C(=O)NCc1ccc(-c2ccccc2)cc1`: the Activity was 91.2%.

Take `Nc1[nH]c(C(=O)c2ccc(Br)cc2)c(-c2ccc(Cl)cc2Cl)c1C(=O)NCCc1c[nH]c2ccccc12`: the Activity came to 69.3%.

As for `NC(=O)c1c(N)[nH]c(C(=O)c2ccccc2)c1-c1ccc2c(c1)OCO2`, the Activity was found to be 92.3%.

As for `COc1ccc(C(=O)c2[nH]c(N)c(C(=O)NCCc3c[nH]c4ccccc34)c2-c2ccc(Cl)cc2Cl)cc1`, the Activity was 64.5%.

As to `Nc1[nH]c(C(=O)c2ccccc2)c(-c2ccccc2C(F)(F)F)c1C(=O)NCc1cccc2ccccc12`, the Activity was 85%.

In the case of `Nc1[nH]c(C(=O)c2ccccc2)c(-c2cccc3ccccc23)c1C(=O)NCc1ccccc1`, the Activity turned out to be 92.5%.

Turning to `Nc1[nH]c(C(=O)c2ccccc2)c(-c2ccccc2Cl)c1C(=O)NCCc1c[nH]c2ccccc12`, the Activity is 98.2%.

`Nc1[nH]c(C(=O)c2ccc(Br)cc2)c(-c2ccc(Br)cc2)c1C(=O)N1CCCCC1`: the Activity stood at 63.3%.

For `Nc1[nH]c(C(=O)c2ccccc2)c(-c2ccc(Cl)cc2)c1C(=O)NCCC1=CCCCC1`, the Activity turned out to be 94.9%.

With `Nc1[nH]c(C(=O)c2ccccc2)c(-c2ccncc2)c1C(=O)NCc1ccc(Cl)cc1`, the Activity was found to be 86.6%.

With `Nc1[nH]c(C(=O)c2ccccc2)c(-c2cccc3ccccc23)c1C(=O)c1ccccc1`, the Activity was 108%.

In the case of `Nc1[nH]c(C(=O)c2ccc(Br)cc2)c(-c2ccccc2Br)c1C(=O)NCCc1c[nH]c2ccccc12`, the Activity was 83.1%.

For `Nc1[nH]c(C(=O)c2ccccc2)c(-c2cccc(C(F)(F)F)c2)c1C(=O)NCc1cccc2ccccc12`, the Activity stood at 2.31%.

Turning to `COc1cc(-c2c(C(=O)c3ccccc3)[nH]c(N)c2C(=O)NCCc2c[nH]c3ccccc23)ccc1F`, the Activity was 37.1%.

Consider `COc1ccc(C(=O)c2[nH]c(N)c(C(=O)NCCc3c[nH]c4ccccc34)c2-c2ccc(Cl)cc2)cc1`, for which the Activity worked out at 68.1%.

Regarding `Nc1[nH]c(C(=O)c2ccccc2)c(-c2ccccc2Br)c1C(=O)NC1CCCCC1`, the Activity amounted to 86.7%.

For `Nc1[nH]c(C(=O)c2ccccc2)c(-c2ccc(Cl)cc2)c1C(=O)NCc1ccco1`, the Activity came to 88.8%.

On to `Nc1[nH]c(C(=O)c2ccccc2)c(-c2ccc(C(F)(F)F)cc2)c1C(=O)NCCc1c[nH]c2ccccc12`, for which the Activity came to 43.5%.

In the case of `Nc1[nH]c(C(=O)c2ccc(Br)cc2)c(-c2ccccc2)c1C(=O)NCCc1c[nH]c2ccccc12`, the Activity came to 69%.

As to `N#Cc1c(N)[nH]c(C(=O)c2ccccc2)c1-c1ccc(Cl)cc1`, the Activity came to 92.2%.

`COc1ccccc1CCNC(=O)c1c(N)[nH]c(C(=O)c2ccccc2)c1-c1ccc(Br)cc1`: the Activity amounted to 64.5%.

`Nc1[nH]c(C(=O)c2ccccc2)c(-c2ccc(Cl)cc2)c1C(=O)c1c[nH]c2cc(F)ccc12`: the Activity lay within 86.5 to 87.5%.

Take `CC(C)(C)C(=O)c1c(N)[nH]c(C(=O)c2ccccc2)c1-c1ccc([N+](=O)[O-])cc1`: the Activity worked out at 110%.

As for `COc1ccc(C(=O)c2[nH]c(N)c(C(=O)NCCc3c[nH]c4ccccc34)c2-c2ccc(OC)c(OC)c2)cc1`, the Activity was 70.3%.

For `Nc1[nH]c(C(=O)c2ccccc2)c(-c2cccnc2)c1C(=O)NCCc1ccc(Cl)cc1Cl`, the Activity amounted to 99.9%.

Regarding `Nc1[nH]c(C(=O)c2ccccc2)c(-c2ccc(Cl)cc2)c1C(=O)c1ccc(Cl)cc1`, the Activity is 100%.

`Nc1[nH]c(C(=O)c2ccccc2)c(-c2cccnc2)c1C(=O)c1ccccc1`: the Activity came out at 84.9%.

As for `Nc1[nH]c(C(=O)c2ccc(Cl)cc2)c(-c2ccc(Br)cc2)c1C(=O)c1c[nH]c2ccc(F)cc12`, the Activity is 96.2%.

Consider `Nc1[nH]c(C(=O)c2ccc(Br)cc2)c(-c2ccc(Br)cc2)c1C(=O)NC1CCCCC1`, for which the Activity came out at 83.4%.

On to `Nc1[nH]c(C(=O)c2ccccc2)c(-c2ccccc2C(F)(F)F)c1C(=O)c1cccs1`, for which the Activity worked out at 86.4%.

Consider `Nc1[nH]c(C(=O)c2ccc(Br)cc2)c(-c2ccncc2)c1C(=O)c1ccccc1`, for which the Activity worked out at 109%.

On to `Nc1[nH]c(C(=O)c2ccc(Br)cc2)c(-c2ccc(Br)cc2)c1C(=O)NC1CC1`, for which the Activity is 95%.

As for `CC(C)(C)C(=O)c1c(N)[nH]c(C(=O)c2ccccc2)c1-c1ccc(Br)cc1`, the Activity came out at 87.2%.

As to `Nc1[nH]c(C(=O)c2ccccc2)c(-c2ccccn2)c1C(=O)c1c[nH]c2cc(F)ccc12`, the Activity was 98.5%.
